This data set can be described thus: Toxicity liver stage against HepG2, at 10uM. Details: test concentration 10 uM, cell line HepG2-A16-CD81EGFP. In kind it is cell-based. To be noted: human, HepG2-A16-CD81EGFP cells; read-out: INHIBITION
The essentials:
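Uninfected HepG2-A16-CD81EGFP cells, 3 × 10^3 per well, 1536-well, plated on prespotted compound at 10 μM final, parasite-free screening media added to match infected plates; puromycin 10 μM positive, DMSO 0.5% negative; run in parallel with 48 h PbLuc assay at 37 °C, 5% CO2; viability by CellTiter-Glo luminescence, normalized to controls.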
Regarding `O=C(CC1CC1)N1CCC2(CC1)CN(c1ncccn1)CCO2`, the cytotoxicity at 10 µM amounted to 1.49%.
The same measure for `Cc1ccc(CCC(=O)N2CCC(Nc3cccnn3)CC2)cc1`: -5.36%; for `CC(C)CN1CCC2(CC1)CC(NS(C)(=O)=O)c1ccccc1O2` (stereo not drawn): -4.44%.
The figure for `COCCN1CCc2ncnc(OC(C)C)c2CC1` is 8.26%; for `CN(Cc1cc(C2CC2)on1)C(=O)CN1C(=O)OC(C)(C)C1=O` it is -127%; for `CC(=O)Nc1cccc2c1ccn2CC(=O)Nc1n[nH]c(CC(C)C)n1` it is -0.473%.
As for `CC(C)c1nccn1CCC(=O)N1CCCCC1c1ccn[nH]1` (stereo not drawn), the cytotoxicity at 10 µM is 6.16%.
The figure for `CCOC(=O)Cc1n[nH]c(-c2cncc(Br)c2)n1` is 3.24%.
The same measure for `CC(=O)N1CCN(Cn2nc(-c3ccc(F)cc3)oc2=O)CC1`: -3.89%; for `Cc1cccc(CN2C[C@@H]3CN(C(=O)c4ccsc4)C[C@@H]3C2=O)c1`: -18.8%; for `CC(C)CNC(=O)c1nc2c(s1)CCN(C(=O)c1cccnc1)CC2`: 7.1%.
The same measure for `CCOc1nn(CC)cc1-c1nnc(SCC)n1C`: 1.81%; for `Cn1nccc1-c1nc2c(cc1C(=O)O)CCN(C(=O)C1CC1)CC2`: -143%.
On to `CCC1=NN2C(=N)C(=Cc3cccn3-c3ccc(Br)cc3)C(=O)N=C2S1`, for which the cytotoxicity at 10 µM was -7.83%.
The same measure for `Cn1nccc1CCC(=O)N1CCCC(Cc2cccnc2)C1` (stereo not drawn): -3.14%; for `CN(CCC#N)C(=O)Cc1csc(-c2ncccn2)n1`: -0.343%.
The same measure for `COc1ccccc1CCNC(=O)NC(C)COCC(F)(F)F` (stereo not drawn): 8.91%; for `COCc1ccc(C(=O)N(CCC#N)Cc2ccccn2)cc1`: 14%.
The same measure for `COCCN(C)C[C@@H]1CN(c2nnc(C(C)C)s2)C[C@@H]1CO`: -2.35%; for `c1ccc(O[C@@H]2CC[C@H]3[C@H]2OCCN3CC2CCOCC2)nc1`: -1.02%.
Take `COC(=O)c1ccnn1COc1ccc(Cl)cc1`: the cytotoxicity at 10 µM is -14.8%.
The same measure for `CCn1nccc1CN(C)c1nc(N)nc2c1nc(C)n2C`: -4.83%; for `CN(Cc1ccc(Cl)c(Cl)c1)C(=O)CNC(N)=O`: -8.87%.
On to `Cc1ccccc1CC1(CO)CCCN(c2ncnc3sccc23)C1` (stereo not drawn), for which the cytotoxicity at 10 µM is 27.5%.
The same measure for `Cc1ccc(S(=O)(=O)NCC2COCc3c(C)nnn3C2)cc1F` (stereo not drawn): -4.55%.
For `COc1cccc(CNC(=O)c2cccnc2SC(C)C)c1`, the cytotoxicity at 10 µM was -1.35%.
As to `CN1CCN(C2CCCC2)C(CCO)C1` (stereo not drawn), the cytotoxicity at 10 µM turned out to be 0.456%.
Regarding `COc1ccc(CC(=O)N2CC[C@H](CO)[C@H](O)C2)c(OC)c1`, the cytotoxicity at 10 µM is -0.392%.
As to `COCc1cc(NCCc2ccc(F)cc2)n2nccc2n1`, the cytotoxicity at 10 µM was -12.6%.
Regarding `Cc1ncsc1C(=O)N1CCC(O)(CN2CCc3ccccc3C2)C1` (stereo not drawn), the cytotoxicity at 10 µM is -8.11%.
Take `O=C(c1ccoc1)N1CCC2(CCCN(c3ncc(F)cn3)C2)C1` (stereo not drawn): the cytotoxicity at 10 µM is -98.3%.
The same measure for `CS(=O)(=O)N1CCC(C(=O)N2CCOc3ccccc32)CC1`: -0.595%; for `CCc1cnc(C)nc1N1CCN(Cc2ccc(-c3cc[nH]n3)o2)CC1`: -0.898%; for `Cc1cc(NCCO)nc2[nH]nc(N)c12`: -51.7%.
The same measure for `CC(C)NC(=O)NCc1cc(-c2ccco2)n(CC(F)(F)F)n1`: -12.8%; for `Cn1cc(-c2nnn3c2COC(CNCc2ccncc2)C3)cn1` (stereo not drawn): 0.887%; for `COc1cccc(-c2n[nH]c3c2CN(C(=O)c2cccc(=O)[nH]2)CC3)c1`: -5.66%.
The figure for `CCc1nnc2n1CCN(C(C(=O)N(CC)CC)c1ccccc1)C2` (stereo not drawn) is -0.77%.
Consider `Cc1nc(C)n(C2CCCN(C(=O)c3cscn3)C2)n1` (stereo not drawn), for which the cytotoxicity at 10 µM was -8.78%.
As to `CCOC1CC2(CCN(C(C)=O)CC2)c2cc(F)ccc21` (stereo not drawn), the cytotoxicity at 10 µM was -143%.
As for `COc1ccc(F)cc1CN1CCCC(c2cc(C(N)=O)[nH]n2)C1` (stereo not drawn), the cytotoxicity at 10 µM came out at 0.313%.
The figure for `Cc1ccc(CCNc2nccc(-c3cc(C(=O)O)ccn3)n2)o1` is -2.86%; for `CCn1cc(CN2CCCN(C(=O)c3ccc(C)nc3)CC2)cn1` it is -10.4%; for `Cc1cn[nH]c1C1COCCN1C(=O)c1ccc2[nH]nnc2c1` (stereo not drawn) it is 2.73%.
As to `O=C(CN1CCN(C(=O)c2ccccc2)CC1)Nc1ncc(Br)cc1Br`, the cytotoxicity at 10 µM is 8.63%.
The figure for `COc1ccccc1OCCCN1CCNC1=O` is 1.5%.
The same measure for `COCC1CCN(C(=O)c2cccc(S(=O)(=O)NCC3(C)COC3)c2)C1` (stereo not drawn): 3.82%; for `CC(C)CCC(=O)NCc1ccc(N2CCCCC2)cc1`: 7.89%; for `O=C1CCCN1Cc1noc(-c2ccc(Cl)cc2)n1`: 5.56%.
The same measure for `CN(C)c1nc(NCc2ccccc2Cn2cccn2)ncc1F`: 54.4%; for `O=C(c1cc(C2CC2)on1)N1C[C@H]2CC[C@](O)(c3ccccc3F)[C@H]2C1`: 5.37%.
As for `CCSCCC(=O)N1CCc2[nH]nc(COc3ccccc3)c2C1`, the cytotoxicity at 10 µM was -2.19%.
Regarding `Cc1ccccc1N(CC(=O)NCCc1nnc2n1CCC2)S(C)(=O)=O`, the cytotoxicity at 10 µM was -0.69%.
In the case of `O=S(=O)(Cc1ccccc1F)Cc1nnnn1C1CC1`, the cytotoxicity at 10 µM is -16.5%.
The same measure for `CCn1nc(C)c(CN2CCC(c3ccn[nH]3)C2)c1C` (stereo not drawn): -0.125%; for `CCCN1CCN(C(=O)c2cncnc2C)[C@H]2CS(=O)(=O)C[C@H]21`: 0.145%; for `O=S(=O)(NCCNc1ccc(-n2cccc2)nn1)c1cccs1`: -12.3%.
The figure for `CC(C)c1nc(CN2CCN(C(=O)Cc3ccccc3Cl)CC2)no1` is -1.96%; for `Cc1ccc(C)c(NC(=O)Nc2c[nH]c(=O)[nH]c2=O)c1` it is 0.0452%.
The figure for `Cc1ccc(CNC(=O)CN2CCN(CC(O)c3ccco3)CC2)cc1` (stereo not drawn) is 2.71%.
As to `CCc1noc(C(C)N2CCCN(Cc3noc(C4CC4)n3)CC2)n1` (stereo not drawn), the cytotoxicity at 10 µM is -6.87%.
Consider `O=C(NCCCn1cccn1)c1nc2ccccc2[nH]1`, for which the cytotoxicity at 10 µM is -7.16%.
The same measure for `CN(C)c1ccc(CC2CCCN(c3cnccn3)C2)nn1` (stereo not drawn): 4.71%; for `CCCC1(CO)CCCN(c2ncccc2F)C1` (stereo not drawn): -6.83%.
Regarding `CN1CCN(C(=O)NCCNc2ncccn2)Cc2ccccc21`, the cytotoxicity at 10 µM was -4.47%.
Take `CCCc1cnc(C)nc1N1CCC2(CCCO2)CC1`: the cytotoxicity at 10 µM is -13.4%.
The figure for `O=C(c1ccncc1F)N1CC[C@@H]2OC(COCC3CC3)CC[C@@H]21` (stereo partly drawn) is -4.03%.
As to `O=S(=O)(C1CC1)N1CCn2c(Cn3cccn3)cnc2C1`, the cytotoxicity at 10 µM is 12.4%.
On to `CC(C)CN(Cc1ccccn1)Cc1ccccc1C(=O)O`, for which the cytotoxicity at 10 µM came to 2.51%.
On to `c1cnc(N2CCC3(CCN(CC4CCOC4)CC3)C2)nc1` (stereo not drawn), for which the cytotoxicity at 10 µM was -5.56%.
The figure for `Cn1cc(C2CCCN2Cc2csc(C(C)(C)C)n2)cn1` (stereo not drawn) is -4.87%.
As for `CC(C)c1nn(C)cc1CNC1CCOc2ccccc21` (stereo not drawn), the cytotoxicity at 10 µM came to 0.923%.
Take `Cn1cc(N2CCC3(CCCN(Cc4ccoc4)C3)C2=O)cn1` (stereo not drawn): the cytotoxicity at 10 µM was -77%.
Consider `CCN(C)S(=O)(=O)N1C[C@H]2CC[C@@H](C1)N(Cc1cscn1)C2=O`, for which the cytotoxicity at 10 µM stood at 11%.
The same measure for `Cc1nnc2n1CCN(Cc1csc(-c3cnn(C)c3)n1)C2`: -3.5%.
The same measure for `CN1CCN(Cc2cccnc2)Cc2cccnc21`: -76.9%.
The figure for `CN1CCN(c2ccc(F)cc2NC(=O)NCC[S+](C)[O-])CC1` (stereo not drawn) is -10.7%.
For `c1csc(CNCC2COCc3c(-c4ccoc4)nnn3C2)n1` (stereo not drawn), the cytotoxicity at 10 µM was -107%.
The same measure for `COCC1CN(C(=O)Cc2cccs2)Cc2nnn(CC3CC3)c21` (stereo not drawn): 5.98%; for `CSCCC(O)C(=O)N1CCCN(Cc2cccnc2)CC1` (stereo not drawn): 8.2%; for `COc1ccc(F)c(-c2cc(O)nc(N)n2)c1`: 2.05%.
Regarding `Cc1nc(CN2CCC(c3cc(N4CCCC4)ncn3)CC2)cs1`, the cytotoxicity at 10 µM is -159%.
Turning to `Cc1ncccc1OC1(C(=O)NCCC2CCCN2C)CCNCC1` (stereo not drawn), the cytotoxicity at 10 µM was 2.18%.
The same measure for `Cc1cccc(CN2CCC(N(C)Cc3nnc(C4CC4)n3C)C2)c1` (stereo not drawn): -6.04%.
As for `CCS(=O)(=O)N1CCOC(CCCc2ccccc2)C1` (stereo not drawn), the cytotoxicity at 10 µM is -9.31%.
Take `CN(CC1CCCN1C)c1nccc(C2CCCC2)n1` (stereo not drawn): the cytotoxicity at 10 µM was -12.9%.
On to `Cc1cc(NC(=O)NC2CCCc3c2cnn3CCO)n(C)n1` (stereo not drawn), for which the cytotoxicity at 10 µM is -15.7%.
`COc1ccc(CN(C)C(=O)CN2CC(n3cc(C)cn3)C2)cc1F`: the cytotoxicity at 10 µM is 1.59%.
With `CC(=O)NC1CCCN(Cc2ccn(C)c(=O)c2)C1` (stereo not drawn), the cytotoxicity at 10 µM amounted to 2.34%.
With `O=C(COCC(F)(F)C(F)F)N1CCC2(CCCN(CC3CC3)C2=O)C1` (stereo not drawn), the cytotoxicity at 10 µM is 4.46%.
The figure for `CCCN(C(=O)c1cnccn1)c1nc2c(s1)CCc1c-2cnn1C` is -16.7%.
The same measure for `COc1ncccc1NC(=O)N(CC(C)C)C1CC1`: -0.874%.
The figure for `CCn1ccc(NS(=O)(=O)c2cccc(COC)c2)n1` is -5.41%; for `O=c1c2ccccc2nc2n1C(CSc1ccc(Cl)cc1Cl)CN2` (stereo not drawn) it is 6.01%.
In the case of `CC(=O)N1CC2(CCN(Cc3ccc(Cl)cc3)CC2)Cc2ccccc21`, the cytotoxicity at 10 µM amounted to 14.2%.
Turning to `O=c1cc(CN2CCCC(CCc3c(F)cccc3F)C2)[nH]c(=O)[nH]1` (stereo not drawn), the cytotoxicity at 10 µM is -3.88%.
Turning to `CNC(=O)c1cnn2c(C3CCCN3C)ccnc12` (stereo not drawn), the cytotoxicity at 10 µM turned out to be 3.74%.
The same measure for `Cc1ccc(Oc2c(F)cccc2OC[C@@H](N)CC(C)C)cc1`: -8.94%.

These data come from ChEMBL document CHEMBL4513216, “Probing the Open Global Health Chemical Diversity Library for Multistage-Active Starting Points for Next-Generation Antimalarials” (ACS Infect Dis, 2020).
